In PMC2718129 (Molecular cancer therapeutics, 2009):
“And” between values parts separate entries of the source, which are not always exact repeats. Equal values may be shown once. Read-outs that look alike come from different tables or passages of the source.

Experiments:
p110γ = p110γ (Homo sapiens, UniProt P48736); assay: Phosphatidylinositide 3-kinase scintillation proximity assay, p110γ; format: biochemical; details: read-out: IC50 against p110γ; 1 μmol/L ATP
[1] = tested on: panel of human cancer cell lines and human umbilical vein endothelial cells; assay: Antiproliferative GI50 assay, cell line panel; format: cell-based; details: 96 hours continuous exposure
Method in brief: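 Tumor lines were grown in DMEM with 2 mmol/L glutamine, antibiotics and 10% FBS at 37°C in 5% CO2, and read by Alamar Blue or sulforhodamine B. Pooled HUVEC were used at passages 3 to 8 and read by an alkaline phosphatase assay. Exposure was continuous for 96 h. GI50 is the mean of three independent determinations.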

[2] = Pharmacokinetics of PI-540 and PI-620 in BALB/c mice; format: in vivo; details: for volume of distribution: female BALB/c mice, 10 mg/kg i.v.; for plasma clearance / oral bioavailability / terminal half-life in plasma / terminal half-life in tissues / spleen to plasma ratio: mice; for plasma clearance / terminal half-life in plasma / terminal half-life in tissues / spleen to plasma ratio: 10 mg/kg; for oral bioavailability: 10 mg/kg i.v. and p.o.; for terminal half-life in plasma / terminal half-life in tissues: after i.v. administration; for spleen to plasma ratio: following i.v. dosing
[3] = tested on: U87MG human glioblastoma xenografts; assay: U87MG glioblastoma xenograft efficacy study; format: in vivo, athymic mice; details: for T/C (final tumor weights) / tumor growth inhibition: U87MG xenografts; for tolerability of doses: i.p. dosing for 14 days
[4] = tested on: poly(ADP-ribose) polymerase cleavage in U87MG xenografts; assay: PARP cleavage in U87MG xenografts; format: in vivo, athymic mice; details: 4 hours after oral dosing with 25 to 150 mg/kg
[5] = tested on: IGROV-1 human ovarian cancer xenografts; assay: IGROV-1 ovarian cancer xenograft efficacy study; format: in vivo, athymic mice; details: IGROV-1 xenografts
[6] = tested on: AKT phosphorylation (Ser473, Thr308) in U87MG tumor xenografts; assay: Pharmacodynamic AKT phosphorylation in U87MG xenografts; format: in vivo, athymic mice
[7] = mice, 10 mg/kg; cited from earlier work
SNUC2B cells = assay: Antiproliferative GI50 assay, SNUC2B; format: cell-based; details: Homo sapiens, SNU-C2B, 96 h, read-out: antiproliferative GI50
Method in brief: (§1)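 Cells grown in DMEM with 2 mmol/L glutamine, penicillin/streptomycin and 10% FBS at 37°C in 5% CO2, and mycoplasma-negative by PCR. Continuous 96 h exposure to test compound. Proliferation was read by Alamar Blue or sulforhodamine B, and GI50 was taken as the concentration giving 50% inhibition of proliferation.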

HCT116 cells = assay: Antiproliferative GI50 assay, HCT116; format: cell-based; details: Homo sapiens, HCT-116, 96 h, read-out: antiproliferative GI50
Method in brief: as §1

LoVo cells = assay: Antiproliferative GI50 assay, LoVo; format: cell-based; details: Homo sapiens, 96 h, read-out: antiproliferative GI50
Method in brief: as §1

[8] = tested on: U87MG human glioblastoma xenografts; details: PTEN-null U87MG glioblastoma xenografts; cited from earlier work
[9] = tested on: AKT phosphorylation (Ser473, Thr308) in U87MG tumor xenografts; details: for a short time; cited from earlier work
[10] = tested on: forkhead transcription factor translocation; details: read-out: 50% inhibition of forkhead transcription factor translocation; previously reported; cited from earlier work
[11] = tested on: phosphorylation of GSK3β Ser9 in U87MG cells; assay: Electrochemiluminescent immunoassay; format: cell-based, human
Method in brief: (§2)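 U87MG cells were seeded at 8 × 10^4 cells/mL and treated 48 h later for 2 or 8 h with 5 to 500 nmol/L inhibitor. Cells were lysed and freeze-thawed once at -80°C, and lysate went directly onto Meso Scale multiplex phospho/total plates with overnight sample incubation before secondary antibody. One well from each of three independent plates was read. IC50 is given as mean ±SD.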

[12] = tested on: phosphorylation of S6 ribosomal protein Ser235/Ser236 in U87MG cells; assay: Electrochemiluminescent immunoassay; format: cell-based, human; details: at 2 hours and, more potently, at 8 hours
Method in brief: as §2

[13] = tested on: phosphorylation of p70S6K Thr421/Ser424 in U87MG cells; assay: Electrochemiluminescent immunoassay; format: cell-based, human; details: at 2 hours and, more potently, at 8 hours
Method in brief: as §2

[14] = tested on: phosphorylation of AKT (Thr308, Ser473) in U87MG cells; assay: Electrochemiluminescent immunoassay; format: cell-based, human; details: 2 or 8 h
Method in brief: as §2

[15] = tested on: phosphorylation of GSK3β in U87MG tumor xenografts; assay: Pharmacodynamic GSK3β phosphorylation in U87MG xenografts; format: in vivo, athymic mice; details: 50 mg/kg b.i.d or 100 mg/kg u.i.d i.p. for 4 days
[16] = 25 mg/kg b.i.d i.p. for 14 days, 25 mg/kg
[17] = 50 mg/kg u.i.d i.p. for 14 days
[18] = 25 mg/kg oral daily for 13 days
[19] = 25 mg/kg daily p.o. for 19 days
[20] = 50 mg/kg b.i.d. i.p. for 14 days, 50 mg/kg
[21] = 50 mg/kg b.i.d or 100 mg/kg u.i.d i.p. for 4 days, at 1 hour

Sequence of p110γ (P48736 whole entry, species assumed): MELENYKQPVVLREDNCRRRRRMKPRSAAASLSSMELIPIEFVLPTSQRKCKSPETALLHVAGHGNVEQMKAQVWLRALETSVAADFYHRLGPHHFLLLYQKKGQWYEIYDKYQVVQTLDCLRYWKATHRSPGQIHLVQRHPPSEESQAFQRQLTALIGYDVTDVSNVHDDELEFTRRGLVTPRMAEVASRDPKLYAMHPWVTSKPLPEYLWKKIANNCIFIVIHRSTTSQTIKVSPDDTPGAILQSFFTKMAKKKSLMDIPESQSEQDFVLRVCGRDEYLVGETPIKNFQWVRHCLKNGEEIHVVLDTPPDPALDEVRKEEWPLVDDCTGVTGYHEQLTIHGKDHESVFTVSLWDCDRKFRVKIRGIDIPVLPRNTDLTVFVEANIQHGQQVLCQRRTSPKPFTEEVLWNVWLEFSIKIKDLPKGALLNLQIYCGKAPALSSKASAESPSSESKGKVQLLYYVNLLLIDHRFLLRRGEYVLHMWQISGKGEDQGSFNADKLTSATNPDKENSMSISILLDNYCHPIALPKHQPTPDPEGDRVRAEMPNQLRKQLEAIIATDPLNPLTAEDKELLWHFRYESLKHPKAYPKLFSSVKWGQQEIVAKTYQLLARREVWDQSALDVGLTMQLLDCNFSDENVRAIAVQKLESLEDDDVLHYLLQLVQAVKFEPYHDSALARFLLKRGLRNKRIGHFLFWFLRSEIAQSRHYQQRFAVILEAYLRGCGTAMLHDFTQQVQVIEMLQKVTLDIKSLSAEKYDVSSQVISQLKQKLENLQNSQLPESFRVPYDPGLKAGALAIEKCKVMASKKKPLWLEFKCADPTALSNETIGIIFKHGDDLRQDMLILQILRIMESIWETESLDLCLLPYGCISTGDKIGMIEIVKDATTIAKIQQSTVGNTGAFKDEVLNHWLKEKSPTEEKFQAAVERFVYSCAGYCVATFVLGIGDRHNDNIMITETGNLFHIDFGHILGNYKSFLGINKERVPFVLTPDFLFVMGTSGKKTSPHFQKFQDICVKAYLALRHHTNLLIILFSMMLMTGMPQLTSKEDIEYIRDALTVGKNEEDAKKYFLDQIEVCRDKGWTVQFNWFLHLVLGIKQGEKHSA

With `OCCN1CCN(Cc2cc3nc(-c4cccc(O)c4)nc(N4CCOCC4)c3s2)CC1` [PI-620] the IC50 (p110γ) was > 300 nM, the “growth inhibition potency in each cell line of the panel” value [1] was “submicromolar” and the volume of distribution [2] was 206 mL. For the same compound, the plasma clearance [2] was “high”, the oral bioavailability [2] was < 10% and the “terminal half-life in plasma” value [2] was 0.9 h. The “terminal half-life in tissues” value [2] was 4.3 h, the “spleen to plasma ratio” value [2] was 13.9 and the “T/C (final tumor weights)” value [3, 16] was 27% and 26.7%. The tumor growth inhibition [3, 16] was 73% and 73.3%, the “T/C (final tumor weights)” value [3, 17] was 44.8% and the tumor growth inhibition [3, 17] was 55.2%. For the same compound, the tolerability of doses ([3]; athymic mice) was “very well tolerated”.

In the case of `CS(=O)(=O)N1CCN(Cc2cc3nc(-c4cccc5[nH]ncc45)nc(N4CCOCC4)c3s2)CC1` [GDC-0941, 2-(1H-Indazol-4)-6-(4-methanesulfonyl-piperazin-1-ylmethyl)-4-morpholin-4-yl-thieno[3,2-d]pyrimidine], the “poly(ADP-ribose) polymerase cleavage in tumor samples” value [4] is reported as “clear increase”, the T/C [5, 18] is reported as 50.5% and the tumor growth inhibition [5, 18] is reported as 49.5%. The T/C ([5]; 150 mg/kg oral daily for 13 days) was 19.7%, the tumor growth inhibition ([5]; 150 mg/kg oral daily for 13 days, 150 mg/kg) was 80% and 80.3% and the “T/C (final tumor weights)” value [3, 19] was 23.4%. For the same compound, the tumor growth inhibition [3, 19] was 76.6%, the “T/C (final tumor weights)” value ([3]; 150 mg/kg daily p.o. for 19 days) was 2.3% and the tumor growth inhibition ([3]; 150 mg/kg daily p.o. for 19 days, 150 mg/kg) was 98% and 97.7%. The tolerability of therapy ([3]; athymic mice, 25 to 150 mg/kg daily p.o. for 19 days, all groups gained weight at similar rates to controls) was “well tolerated”, the “levels of activated AKT Ser473 in tumor” value ([6]; 150 mg/kg daily p.o. for 19 days, 4 hours after the last dose) was “undetectable” and the “duration of maintained inhibition of AKT Ser473 phosphorylation in tumor” value ([6]; oral dosing) was > 8 h. The oral bioavailability [7] was 78%, the GI50 (SNUC2B cells) was 1630 nM and the GI50 (HCT116 cells) was 905 nM. The GI50 (LoVo cells) was 180 nM.

For `Oc1cccc(-c2nc(N3CCOCC3)c3oc4ncccc4c3n2)c1` [PI-103], the “growth inhibition in xenografts” value [8] is listed as > 50%, the “inhibition of phosphorylation of AKT Ser473 in tumor” value [9] is listed as ≤ 50% and the IC50 [10] is listed as 30 nM. The GI50 (SNUC2B cells) was 827 nM and the GI50 (LoVo cells) was 22 nM.

With `CO[C@H]1C[C@@H]2CC[C@@H](C)[C@@](O)(O2)C(=O)C(=O)N2CCCC[C@H]2C(=O)O[C@H]([C@H](C)C[C@@H]2CC[C@@H](O)[C@H](OC)C2)CC(=O)[C@H](C)/C=C(\C)[C@@H](O)[C@@H](OC)C(=O)[C@H](C)C[C@H](C)/C=C/C=C/C=C/1C` [Rapamycin] the “effect on phosphorylation of GSK3β” value ([11]; 2 or 8 h) was “did not affect”, the “effect on phosphorylation of S6 ribosomal protein” value [12] was “inhibited” and the “effect on phosphorylation of p70S6K” value [13] was “inhibited”. The “effect on phosphorylation of AKT” value [14] was “did not affect”.

In the case of `CN1CCN(Cc2cc3nc(-c4cccc(O)c4)nc(N4CCOCC4)c3s2)CC1` [PI-540], the IC50 (p110γ) is reported as > 300 nM, the “fold less potent in inhibiting phosphorylation of GSK3β Ser9 compared with phosphorylation of AKT” value [11] is reported as 10 fold and the “inhibition of phosphorylation of GSK3β in tumor” value [15] is reported as “no detectable inhibition”. For the same compound, the “growth inhibition potency in each cell line of the panel” value [1] was “submicromolar”, the volume of distribution [2] was 300 mL and the plasma clearance [2] was “high”. For the same compound, the oral bioavailability [2] was < 10%, the “terminal half-life in plasma” value [2] was 0.24 h and the “terminal half-life in tissues” value [2] was 7.6 h. For the same compound, the “spleen to plasma ratio” value [2] was 31, the “T/C (final tumor weights)” value [3, 20] was 34% and 33.9% and the tumor growth inhibition [3, 20] was 66% and 66.1%. The tolerability of doses ([3]; athymic mice) was “very well tolerated”, the “inhibition of phosphorylation on AKT Ser473 in tumor” value [6, 21] was > 50% and the “inhibition of phosphorylation on AKT Thr308 in tumor” value [6, 21] was > 50%.
